Measurements: ChEMBL document CHEMBL1137361, “WB4101-related compounds: new, subtype-selective alpha1-adrenoreceptor antagonists (or inverse agonists?)” (J Med Chem, 2006)

Tests used:
Cavia porcellus [1] = species on record: Cavia porcellus; experiment: Inverse agonist effect on calcium-induced increase in resting tension of calcium-depleted guinea pig thoracic aorta at 10 nM; assay type: functional
How it was run: (§1)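 Guinea pig thoracic aorta was calcium-depleted and preincubated with antagonist, then challenged with Ca2+. The Ca2+-induced increase in resting tone was compared with the increase after the same Ca2+ challenge in the absence of antagonist.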

[2] = biological target: T1, Alpha-2A adrenergic receptor (Rattus norvegicus, UniProt P22909); experiment: Activity at adrenergic alpha 2A receptor assessed as antagonism on clonidine-inhibited twitch responses of field-stimulated Sprague-Dawley rat vas deferens; conditions: read-out: pA2 (converted)
T1 sequence (P22909 whole entry): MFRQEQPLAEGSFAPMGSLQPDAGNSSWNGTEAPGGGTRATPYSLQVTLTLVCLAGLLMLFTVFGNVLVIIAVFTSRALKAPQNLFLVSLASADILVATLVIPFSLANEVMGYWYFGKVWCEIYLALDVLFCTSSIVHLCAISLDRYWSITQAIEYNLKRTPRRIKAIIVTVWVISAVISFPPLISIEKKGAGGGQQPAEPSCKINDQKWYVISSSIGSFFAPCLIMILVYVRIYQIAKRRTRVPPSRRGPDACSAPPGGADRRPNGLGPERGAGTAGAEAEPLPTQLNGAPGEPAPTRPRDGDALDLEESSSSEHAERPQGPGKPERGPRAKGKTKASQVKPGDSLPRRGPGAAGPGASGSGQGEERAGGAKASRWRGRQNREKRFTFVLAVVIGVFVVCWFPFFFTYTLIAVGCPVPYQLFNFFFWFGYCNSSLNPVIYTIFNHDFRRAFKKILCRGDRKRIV

[3] = biological target: T2, Alpha-1A adrenergic receptor (Rattus norvegicus, UniProt P43140); experiment: Activity at adrenergic alpha 1A receptor assessed as antagonsim of noradrenaline-induced contraction of […]; assay type: functional, tissue-based, Sprague-Dawley; conditions: read-out: pA2 (converted)
T2 sequence (P43140 whole entry): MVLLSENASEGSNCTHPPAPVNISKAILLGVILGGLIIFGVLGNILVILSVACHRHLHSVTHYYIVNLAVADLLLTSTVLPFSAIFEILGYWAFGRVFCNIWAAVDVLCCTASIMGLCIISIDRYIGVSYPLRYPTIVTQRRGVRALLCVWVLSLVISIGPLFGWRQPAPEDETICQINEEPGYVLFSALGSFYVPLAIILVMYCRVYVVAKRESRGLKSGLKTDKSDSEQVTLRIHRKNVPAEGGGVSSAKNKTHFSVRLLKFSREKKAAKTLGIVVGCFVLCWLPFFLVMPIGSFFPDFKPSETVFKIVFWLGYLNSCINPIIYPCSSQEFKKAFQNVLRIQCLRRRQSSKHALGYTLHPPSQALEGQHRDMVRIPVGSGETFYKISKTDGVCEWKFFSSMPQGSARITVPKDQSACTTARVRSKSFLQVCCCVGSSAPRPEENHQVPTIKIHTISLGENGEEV
How it was run: (§2)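 Rat vas deferens, prostatic portion. Contraction was induced with (-)-noradrenaline, and blocking activity was measured as antagonism of that contraction.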

[4] = biological target: T3, Alpha-1A adrenergic receptor (Homo sapiens, UniProt P35348); experiment: Displacement of [3H]prazosin from cloned human adrenergic alpha 1A receptor expressed in CHO cells; assay type: cell-based
T3 sequence (P35348 whole entry): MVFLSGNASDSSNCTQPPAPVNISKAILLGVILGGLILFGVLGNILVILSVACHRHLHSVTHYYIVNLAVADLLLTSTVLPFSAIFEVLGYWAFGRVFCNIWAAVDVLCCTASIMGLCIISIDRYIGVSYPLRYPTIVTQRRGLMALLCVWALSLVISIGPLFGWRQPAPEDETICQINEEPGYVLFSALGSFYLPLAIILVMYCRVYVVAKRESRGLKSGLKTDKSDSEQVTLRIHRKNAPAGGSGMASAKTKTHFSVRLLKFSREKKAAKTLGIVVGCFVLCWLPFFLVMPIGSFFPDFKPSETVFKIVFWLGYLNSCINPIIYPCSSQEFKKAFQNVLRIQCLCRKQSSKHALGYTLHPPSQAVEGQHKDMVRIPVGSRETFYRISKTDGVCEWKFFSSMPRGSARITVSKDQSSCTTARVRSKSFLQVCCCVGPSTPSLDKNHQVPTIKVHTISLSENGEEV
How it was run: (§3)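 Radioligand binding with [3H]prazosin as the label. Membranes came from CHO cells expressing the cloned human receptor. Affinity is expressed as pKi.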

[5] = biological target: T4, Alpha-1D adrenergic receptor (Homo sapiens, UniProt P25100); experiment: Displacement of [3H]prazosin from cloned human adrenergic alpha 1D receptor expressed in CHO cells; assay type: cell-based; how it was run: as §3
T4 sequence (P25100 whole entry): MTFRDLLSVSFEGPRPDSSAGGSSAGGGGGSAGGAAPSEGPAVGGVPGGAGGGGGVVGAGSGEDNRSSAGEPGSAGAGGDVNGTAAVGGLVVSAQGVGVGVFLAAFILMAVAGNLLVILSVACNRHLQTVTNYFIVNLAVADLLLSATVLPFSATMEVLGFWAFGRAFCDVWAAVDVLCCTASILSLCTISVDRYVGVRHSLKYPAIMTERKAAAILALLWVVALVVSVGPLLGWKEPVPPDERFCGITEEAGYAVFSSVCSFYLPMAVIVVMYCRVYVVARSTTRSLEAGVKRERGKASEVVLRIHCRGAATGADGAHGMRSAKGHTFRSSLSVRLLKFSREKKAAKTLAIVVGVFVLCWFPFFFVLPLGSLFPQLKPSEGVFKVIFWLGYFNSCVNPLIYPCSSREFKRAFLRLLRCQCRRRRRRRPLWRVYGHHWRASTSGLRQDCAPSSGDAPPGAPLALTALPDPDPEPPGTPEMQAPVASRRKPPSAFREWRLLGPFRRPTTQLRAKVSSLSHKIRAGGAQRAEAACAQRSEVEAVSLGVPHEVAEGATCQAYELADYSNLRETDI

[6] = biological target: T5, 5-hydroxytryptamine receptor 1A (Rattus norvegicus, UniProt P19327); experiment: Displacement of [3H]8-OH-DPAT from 5-HT1A receptor in rat hippocampus; assay type: tissue-based
T5 sequence (P19327 whole entry): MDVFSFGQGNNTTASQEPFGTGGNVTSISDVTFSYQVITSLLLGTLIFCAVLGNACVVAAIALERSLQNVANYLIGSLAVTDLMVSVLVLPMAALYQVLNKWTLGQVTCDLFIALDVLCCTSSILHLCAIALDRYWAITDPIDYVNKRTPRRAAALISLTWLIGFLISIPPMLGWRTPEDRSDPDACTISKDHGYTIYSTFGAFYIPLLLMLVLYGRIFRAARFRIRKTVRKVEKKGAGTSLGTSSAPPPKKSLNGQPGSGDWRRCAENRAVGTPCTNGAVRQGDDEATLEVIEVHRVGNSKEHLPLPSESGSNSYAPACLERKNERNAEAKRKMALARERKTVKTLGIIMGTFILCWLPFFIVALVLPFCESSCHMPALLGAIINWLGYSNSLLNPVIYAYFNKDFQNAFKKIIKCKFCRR
How it was run: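 Radioligand binding with [3H]-8-OH-DPAT in membrane preparations from rat hippocampus. Affinity is expressed as pKi.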

[7] = Selectivity for 5HT1A receptor in rat hippocampus over human adrenergic alpha 1A receptor; assay type: tissue-based
[8] = biological target: Adrenergic receptors; alpha-1 A & B (Homo sapiens) (UniProt P35348+P35368); experiment: Selectivity for human adrenergic alpha 1B receptor over human adrenergic alpha 1A receptor; assay type: protein assay
[9] = biological target: T6, Alpha-1B adrenergic receptor (Homo sapiens, UniProt P35368); experiment: Displacement of [3H]prazosin from cloned human adrenergic alpha 1B receptor expressed in CHO cells; assay type: cell-based; how it was run: as §3
T6 sequence (P35368 whole entry): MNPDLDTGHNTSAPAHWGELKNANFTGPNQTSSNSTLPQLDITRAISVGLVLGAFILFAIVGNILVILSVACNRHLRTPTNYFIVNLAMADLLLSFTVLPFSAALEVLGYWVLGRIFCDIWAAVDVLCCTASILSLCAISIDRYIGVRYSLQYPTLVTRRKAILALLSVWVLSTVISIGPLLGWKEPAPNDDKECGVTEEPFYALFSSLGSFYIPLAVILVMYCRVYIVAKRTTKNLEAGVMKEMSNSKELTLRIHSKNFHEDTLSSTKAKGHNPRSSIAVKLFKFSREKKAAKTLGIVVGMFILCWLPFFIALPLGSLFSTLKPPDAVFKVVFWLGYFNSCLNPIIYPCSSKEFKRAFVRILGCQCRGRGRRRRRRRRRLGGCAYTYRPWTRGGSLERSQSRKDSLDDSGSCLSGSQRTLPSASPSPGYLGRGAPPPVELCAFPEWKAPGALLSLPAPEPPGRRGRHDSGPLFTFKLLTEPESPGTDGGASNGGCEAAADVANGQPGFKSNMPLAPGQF

[10] = biological target: Alpha adrenergic receptor (1a and 1d) (Homo sapiens) (UniProt P35348+P25100); experiment: Selectivity for human adrenergic alpha 1A receptor over human adrenergic alpha 1D receptor
[11] = biological target: T7, Alpha-1D adrenergic receptor (Rattus norvegicus, UniProt P23944); experiment: Activity at adrenergic alpha 1D receptor assessed as antagonism on noradrenaline-induced contraction of Sprague-Dawley rat thoracic aorta; assay type: functional, tissue-based; conditions: read-out: pA2 (converted)
T7 sequence (P23944 whole entry): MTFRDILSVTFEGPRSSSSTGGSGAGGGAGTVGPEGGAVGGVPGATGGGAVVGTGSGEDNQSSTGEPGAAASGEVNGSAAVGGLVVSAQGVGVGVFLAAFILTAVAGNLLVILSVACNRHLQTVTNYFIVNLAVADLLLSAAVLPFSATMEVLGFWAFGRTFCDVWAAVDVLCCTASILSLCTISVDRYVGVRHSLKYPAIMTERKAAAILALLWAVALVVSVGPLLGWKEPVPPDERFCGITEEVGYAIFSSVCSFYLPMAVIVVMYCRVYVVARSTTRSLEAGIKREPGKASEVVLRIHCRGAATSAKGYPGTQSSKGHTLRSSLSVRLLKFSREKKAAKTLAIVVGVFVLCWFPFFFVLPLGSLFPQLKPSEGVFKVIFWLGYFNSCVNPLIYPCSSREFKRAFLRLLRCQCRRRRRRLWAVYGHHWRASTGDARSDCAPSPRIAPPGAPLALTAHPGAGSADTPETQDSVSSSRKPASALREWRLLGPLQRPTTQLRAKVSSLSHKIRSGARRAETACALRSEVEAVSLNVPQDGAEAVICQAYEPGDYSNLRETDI
How it was run: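 Rat thoracic aorta contracted with (-)-noradrenaline. Blocking activity was measured as antagonism of the contraction.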

Cavia porcellus [12] = species on record: Cavia porcellus; experiment: Inverse agonist effect on calcium-induced increase in resting tension of calcium-depleted guinea pig thoracic aorta at 100 nM; assay type: functional; how it was run: as §1
[13] = biological target: T2, Alpha-1A adrenergic receptor; experiment: Activity at adrenergic alpha 1A receptor assessed as antagonism of noradrenaline-induced contraction of Sprague-Dawley rat vas deferens; assay type: functional, tissue-based; conditions: read-out: pA2 (converted); how it was run: as §2

| Structure (SMILES) | Activity (Cavia porcellus [1]) [%] | Kb [2] [nM] | Kb [3] [nM] | Ki [4] [nM] | Ki [5] [nM] | Ki [6] [nM] | Selectivity ratio [7] | Selectivity ratio [8] | Ki [9] [nM] | Selectivity ratio [10] | Kb [11] [nM] | Activity (Cavia porcellus [12]) [%] | Kb [13] [nM] |
| --- | --- | --- | --- | --- | --- | --- | --- | --- | --- | --- | --- | --- | --- |
| COc1cccc(OC)c1OCCNCC1COc2ccccc2O1 (stereo not given) | 25 | 257 | 0.661 | – | – | – | – | – | – | – | – | – | – |
| COc1cccc(OC)c1OCCNC[C@@H]1COc2cc3ccccc3cc2O1 | – | – | – | 102 | 295 | 1000 | 9.8 | 4.2 | 427 | 2.9 | – | – | – |
| COc1cccc(OC)c1OCCNC[C@@H]1COc2cc3c(cc2O1)CCCC3 | – | – | – | 100 | 204 | 501 | 5 | 4 | 398 | 2 | – | – | – |
| COc1cccc(-c2ccccc2)c1OCCNC[C@@H]1COc2ccccc2O1 | – | – | – | 9.33 | 28.8 | 77.6 | 8.3 | 16.2 | 151 | 3.1 | – | – | – |
| COc1cccc(OC)c1OCCNC[C@H]1COc2ccccc2O1.Cl | 10 | 120 | 0.324 | 0.407 | – | 2.45 | – | – | – | – | 0.631 | 27 | – |
| COc1cc(-c2ccccc2)ccc1OCCNC[C@@H]1COc2ccccc2O1 | – | – | – | 234 | 363 | 871 | 3.7 | 2.3 | 550 | 1.5 | – | – | – |
| COc1ccc2c(c1OCCNC[C@@H]1COc3ccccc3O1)CCCC2 | – | – | – | 11.5 | 15.8 | 132 | 11.5 | 4.3 | 49 | 1.3 | – | – | – |
| COc1ccc(-c2ccccc2)cc1OCCNC[C@@H]1COc2ccccc2O1 | – | – | – | 16.2 | 53.7 | 363 | 22.4 | 3.8 | 61.7 | 3.3 | – | – | – |
| COc1cccc(OC)c1OCCNC[C@@H]1COc2ccccc2O1 | – | 457 | 20 | 11.2 | – | 40.7 | – | – | – | – | 22.4 | – | 16.2 |
| COc1ccc2ccccc2c1OCCNC[C@@H]1COc2cc3c(cc2O1)CCCC3 | – | – | – | 324 | 955 | 3630 | 11.2 | 1.7 | 550 | 3 | – | – | – |
